Laboratory results: ChEMBL document CHEMBL1149770, “Synthesis and antimicrobial studies of novel dichlorofluorophenyl containing aminotriazolothiadiazines” (2008)
Values after ≈ are worked out from the molar mass of the structure shown.

What was measured:
[1] = tested on: Klebsiella pneumoniae; assay: Antibacterial activity against Klebsiella pneumoniae after 24 hrs by broth dilution technique; assay type: functional
Summary of the method: (§1)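 MIC by broth dilution in nutrient broth with logarithmic serial twofold dilutions of compound. Inoculum approx. 5×10^5 c.f.u actively dividing bacteria. Incubated 24 h at 37 °C, growth monitored visually and spectrophotometrically. MIC taken as the lowest concentration (highest dilution) arresting growth. Ciprofloxacin reference.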

[2] = tested on: Klebsiella pneumoniae; assay: Antibacterial activity against Klebsiella pneumoniae assessed as inhibition zone diameter after 24 hrs […]; assay type: functional
Summary of the method: (§2)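 Disc diffusion on nutrient agar. Inoculum 1-2 × 10^7 c.f.u/ml (0.5 McFarland) spread over the plate surface. Sterile 6.25 mm filter-paper discs soaked in a known concentration of compound. Solvent and growth controls included. Plates incubated inverted 24 h at 37 °C, then inhibition zone diameter measured in mm. Ciprofloxacin reference.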

[3] = tested on: Pseudomonas aeruginosa; assay: Antibacterial activity against Pseudomonas aeruginosa ATCC 27853 after 24 hrs by broth dilution technique; assay type: functional; conditions: ATCC 27853, 24 h; summary of the method: as §1
[4] = tested on: Aspergillus fumigatus; assay: Antifungal activity against Aspergillus fumigatus after 48 hrs […]; assay type: functional
[5] = tested on: Candida albicans; assay: Antifungal activity against Candida albicans after 48 hrs […]; assay type: functional
[6] = tested on: Staphylococcus aureus; assay: Antibacterial activity against Staphylococcus aureus ATCC 25923 after 24 hrs by broth dilution technique; assay type: functional; conditions: ATCC 25923, 24 h; summary of the method: as §1
[7] = tested on: Aspergillus flavus; assay: Antifungal activity against Aspergillus flavus assessed as inhibition zone diameter […] by agar dilution method; assay type: functional
Summary of the method: (§3)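 Compounds in DMSO placed in punched wells on Sabouraud agar (peptone, glucose, agar, pH 5.7) lawned with saline spore suspension. Plates pre-dried 1 h at 37 °C. Controls in triplicate, incubation at 37 °C for 3-4 days, then inhibition zone diameter read in mm. Amphotericin B reference.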

[8] = tested on: Escherichia coli; assay: Antibacterial activity against Escherichia coli ATCC 25922 after 24 hrs by broth dilution technique; assay type: functional; conditions: ATCC 25922, 24 h; summary of the method: as §1
[9] = tested on: Aspergillus flavus; assay: Antifungal activity against Aspergillus flavus after 48 hrs […]; assay type: functional
[10] = tested on: Talaromyces marneffei; assay: Antifungal activity against Penicillium marneffei assessed as inhibition zone diameter […] by agar dilution method; assay type: functional; summary of the method: as §3
[11] = tested on: Trichophyton mentagrophytes; assay: Antifungal activity against Trichophyton mentagrophytes after 48 hrs […]; assay type: functional
[12] = tested on: Candida albicans; assay: Antifungal activity against Candida albicans assessed as inhibition zone diameter […] by agar dilution method; assay type: functional; summary of the method: as §3
[13] = tested on: Trichophyton mentagrophytes; assay: Antifungal activity against Trichophyton mentagrophytes assessed as inhibition zone diameter […] by agar dilution method; assay type: functional; summary of the method: as §3
[14] = tested on: Talaromyces marneffei; assay: Antifungal activity against Penicillium marneffei after 48 hrs […]; assay type: functional
[15] = tested on: Aspergillus fumigatus; assay: Antifungal activity against Aspergillus fumigatus assessed as inhibition zone diameter […] by agar dilution method; assay type: functional; summary of the method: as §3
[16] = tested on: Streptococcus pyogenes; assay: Antibacterial activity against Streptococcus pyogenes after 24 hrs by broth dilution technique; assay type: functional; summary of the method: as §1
[17] = tested on: Staphylococcus aureus; assay: Antibacterial activity against Staphylococcus aureus ATCC 25923 assessed as inhibition zone diameter after 24 hrs […]; assay type: functional; summary of the method: as §2
[18] = tested on: Pseudomonas aeruginosa; assay: Antibacterial activity against Pseudomonas aeruginosa ATCC 27853 assessed as inhibition zone diameter after 24 hrs […]; assay type: functional; summary of the method: as §2
[19] = tested on: Streptococcus pyogenes; assay: Antibacterial activity against Streptococcus pyogenes assessed as inhibition zone diameter after 24 hrs by disc diffusion method

Compound: Fc1cc(-c2nnc3n2N=C(Nc2ccc(Cl)cc2Cl)CS3)c(Cl)cc1Cl
- MIC [1]: 12.5 µg/mL (≈ 27 µM)
- inhibition zone (IZ) [2]: 17 mm
- MIC [3]: > 100 µg/mL
- MIC [4]: 6.25 µg/mL (≈ 13.5 µM)
- MIC [5]: 12.5 µg/mL (≈ 27 µM)
- MIC [6]: > 100 µg/mL
- inhibition zone (IZ) [7]: 8 mm
- MIC [8]: 12.5 µg/mL (≈ 27 µM)
- MIC [9]: 25 µg/mL (≈ 54 µM)
- inhibition zone (IZ) [10]: 12 mm
- MIC [11]: 12.5 µg/mL (≈ 27 µM)
- inhibition zone (IZ) [12]: 15 mm
- inhibition zone (IZ) [13]: 11 mm
- MIC [14]: 12.5 µg/mL (≈ 27 µM)
- inhibition zone (IZ) [15]: 19 mm

Compound: Fc1ccc(NC2=Nn3c(nnc3-c3cc(F)c(Cl)cc3Cl)SC2)cc1
- MIC [1]: 12.5 µg/mL (≈ 30.3 µM)
- inhibition zone (IZ) [2]: 16 mm
- MIC [3]: 12.5 µg/mL (≈ 30.3 µM)
- MIC [4]: 25 µg/mL (≈ 60.6 µM)
- MIC [5]: 12.5 µg/mL (≈ 30.3 µM)
- MIC [16]: 6.25 µg/mL (≈ 15.2 µM)
- MIC [6]: 12.5 µg/mL (≈ 30.3 µM)
- inhibition zone (IZ) [17]: 15 mm
- inhibition zone (IZ) [18]: 24 mm
- inhibition zone (IZ) [19]: 22 mm
- MIC [8]: 6.25 µg/mL (≈ 15.2 µM)
- MIC [9]: > 100 µg/mL
- inhibition zone (IZ) [10]: 19 mm
- MIC [11]: 6.25 µg/mL (≈ 15.2 µM)
- inhibition zone (IZ) [12]: 14 mm
- inhibition zone (IZ) [13]: 18 mm
- MIC [14]: 6.25 µg/mL (≈ 15.2 µM)
- inhibition zone (IZ) [15]: 6 mm

Compound: Fc1ccc(NC2=Nn3c(nnc3-c3cc(F)c(Cl)cc3Cl)SC2)cc1Cl
- MIC [1]: 12.5 µg/mL (≈ 28 µM)
- inhibition zone (IZ) [2]: 11 mm
- MIC [3]: 12.5 µg/mL (≈ 28 µM)
- MIC [4]: > 100 µg/mL
- MIC [5]: > 100 µg/mL
- MIC [16]: 6.25 µg/mL (≈ 14 µM)
- MIC [6]: > 100 µg/mL
- inhibition zone (IZ) [18]: 20 mm
- inhibition zone (IZ) [19]: 18 mm
- MIC [8]: 6.25 µg/mL (≈ 14 µM)
- MIC [9]: > 100 µg/mL
- inhibition zone (IZ) [10]: 16 mm
- MIC [11]: 25 µg/mL (≈ 56 µM)
- inhibition zone (IZ) [13]: 10 mm
- MIC [14]: 12.5 µg/mL (≈ 28 µM)

Compound: C[C@@H]1[C@H](O)[C@@H](C)/C=C/C=C/C=C/C=C/C=C/C=C/C=C/[C@H](O[C@@H]2O[C@H](C)[C@@H](O)[C@H](N)[C@@H]2O)C[C@@H]2O[C@](O)(C[C@@H](O)C[C@@H](O)[C@H](O)CC[C@@H](O)C[C@@H](O)CC(=O)O[C@H]1C)C[C@H](O)[C@H]2C(=O)O [AMPHOTERICIN B]
- MIC [4]: 6.25 µg/mL (≈ 6.76 µM)
- MIC [5]: 6.25 µg/mL (≈ 6.76 µM)
- inhibition zone (IZ) [7]: 25 mm
- MIC [9]: 6.25 µg/mL (≈ 6.76 µM)
- inhibition zone (IZ) [10]: 23 mm
- MIC [11]: 6.25 µg/mL (≈ 6.76 µM)
- inhibition zone (IZ) [12]: 20 mm
- inhibition zone (IZ) [13]: 19 mm
- MIC [14]: 6.25 µg/mL (≈ 6.76 µM)
- inhibition zone (IZ) [15]: 22 mm

Compound: O=C(O)c1cn(C2CC2)c2cc(N3CCNCC3)c(F)cc2c1=O [CIPROFLOXACIN]
- MIC [1]: 6.25 µg/mL (≈ 18.9 µM)
- inhibition zone (IZ) [2]: 22 mm
- MIC [16]: 6.25 µg/mL (≈ 18.9 µM)
- inhibition zone (IZ) [17]: 25 mm
- inhibition zone (IZ) [18]: 33 mm
- inhibition zone (IZ) [19]: 25 mm
